ChEMBL document CHEMBL1147605, “Syntheses and biological evaluation of new fluoroquinolone antibacterials containing chiral oxiimino pyrrolidine” (Bioorg Med Chem Lett, 2004)

What was measured:
[1] = Half-life period for the compound was determined in rats at 50 mg/kg dose; format: ADME, organism-based; parameters: dose 50 mg/kg; conditions: rat, in vivo
[2] = Plasma concentration for the compound was determined in rats at 50 mg/kg dose; format: ADME, organism-based; parameters: dose 50 mg/kg; conditions: rat
Procedure, shortened: (§1)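 Pharmacokinetics were measured in SD rats given 50mg/kg, reporting Cmax, Tmax, T1/2 and AUC.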

[3] = Time for maximum plasma concentration reached by compound was determined in rats at 50 mg/kg dose; format: ADME, organism-based; parameters: dose 50 mg/kg; conditions: rat; procedure, shortened: as §1
[4] = Maximum plasma concentration reached by compound was determined in rats at 50 mg/kg dose; format: ADME, organism-based; parameters: dose 50 mg/kg; conditions: rat; procedure, shortened: as §1
Enterococcus sp. = assay: In vitro antibacterial activity against the Ofloxacin Resistant Enterococcus knothe 101; format: functional
Procedure, shortened: (§2)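 MICs by agar dilution following National Committee for Clinical Laboratory Standards recommendations; all strains obtained from Hoechst.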

Enterobacter cloacae = assay: In vitro antibacterial activity against the Enterobacter cloacae 1321 E; format: functional
Escherichia coli [5] = assay: In vitro antibacterial activity against the Escherichia coli 078; format: functional
HepG2 = assay: Cytotoxicity was determined for the compound in HepG2 cell line; format: functional, cell-based; conditions: Homo sapiens
Klebsiella = assay: In vitro antibacterial activity against the Ofloxacin Resistant Klebsiella species 30-92; format: functional; procedure, shortened: as §2
Pseudomonas aeruginosa [6] = assay: In vitro antibacterial activity against the Ofloxacin Resistant Pseudomonas aeruginosa 279II; format: functional; procedure, shortened: as §2
Pseudomonas aeruginosa [7] = assay: In vitro antibacterial activity against the Pseudomonas aeruginosa 1592E; format: functional
Pseudomonas aeruginosa [8] = assay: In vitro antibacterial activity against the Pseudomonas aeruginosa 1771M; format: functional
Salmonella typhimurium = assay: In vitro antibacterial activity against the Salmonella Typhimurium; format: functional, Salmonella enterica subsp. enterica serovar Typhimurium; conditions: Salmonella enterica
[9] = tested on: Staphylococcus epidermidis; assay: In vitro antibacterial activity against the Ofloxacin Resistant Staphylococcus epidermidis 291; format: functional; procedure, shortened: as §2
[10] = tested on: Staphylococcus epidermidis; assay: In vitro antibacterial activity against the Ofloxacin Resistant Staphylococcus epidermidis 319; format: functional; procedure, shortened: as §2
Staphylococcus aureus [11] = assay: In vitro antibacterial activity against the Ofloxacin Resistant Staphylococcus aureus 179; format: functional; procedure, shortened: as §2
Staphylococcus aureus [12] = assay: In vitro antibacterial activity against the Ofloxacin Resistant Staphylococcus aureus 293; format: functional; procedure, shortened: as §2
Staphylococcus aureus [13] = assay: In vitro antibacterial activity against the Ofloxacin Resistant Staphylococcus aureus 303; format: functional; procedure, shortened: as §2
Staphylococcus aureus [14] = assay: In vitro antibacterial activity against the Methicillin-Resistant Staphylococcus aureus (MRSA) 690 E; format: functional; procedure, shortened: as §2
Staphylococcus aureus [15] = assay: In vitro antibacterial activity against the Methicillin-Resistant Staphylococcus aureus (MRSA) 692 E; format: functional; procedure, shortened: as §2
Staphylococcus aureus [16] = assay: In vitro antibacterial activity against the Methicillin-Resistant Staphylococcus aureus (MRSA) 697 E; format: functional; procedure, shortened: as §2
Staphylococcus aureus [17] = assay: In vitro antibacterial activity against the Methicillin-Resistant Staphylococcus aureus (MRSA) 701 E; format: functional; procedure, shortened: as §2
Staphylococcus aureus [18] = assay: In vitro antibacterial activity against the Methicillin-Resistant Staphylococcus aureus (MRSA) 705 E; format: functional; procedure, shortened: as §2
Staphylococcus aureus [19] = assay: In vitro antibacterial activity against the Methicillin-Resistant Staphylococcus aureus (MRSA) 707 E; format: functional; procedure, shortened: as §2
Staphylococcus aureus [20] = assay: In vitro antibacterial activity against the Staphylococcus aureus SG511; format: functional
Streptococcus pyogenes [21] = assay: In vitro antibacterial activity against the Streptococcus pyogenes 308A; format: functional
Streptococcus pyogenes [22] = assay: In vitro antibacterial activity against the Streptococcus pyogenes 77A; format: functional
V79-4 = assay: Cytotoxicity was determined for the compound in V79-4 cell line; format: functional, cell-based; conditions: Cricetulus griseus
Escherichia coli [23] = assay: In vitro antibacterial activity against the Escherichia coli DC 2; format: functional
Staphylococcus aureus [24] = assay: In vitro antibacterial activity against the Staphylococcus aureus 285; format: functional

Compound	MIC (Enterococcus sp.)	MIC (Enterobacter cloacae)	MIC (Escherichia coli [5])	MIC (Klebsiella)	MIC (Pseudomonas aeruginosa [6])	MIC (Pseudomonas aeruginosa [7])	MIC (Pseudomonas aeruginosa [8])	MIC (Salmonella typhimurium)	MIC [9]	MIC [10]	MIC (Staphylococcus aureus [11])	MIC (Staphylococcus aureus [12])	MIC (Staphylococcus aureus [13])	MIC (Staphylococcus aureus [14])	MIC (Staphylococcus aureus [18])	MIC (Staphylococcus aureus [20])	MIC (Streptococcus pyogenes [21])	MIC (Streptococcus pyogenes [22])	MIC (Escherichia coli [23])	MIC (Staphylococcus aureus [24])	other results
CO/N=C1\CN(c2nc3c(cc2F)c(=O)c(C(=O)O)cn3C2CC2)C[C@]1(C)CN.Cl	0.098 µg/mL	0.007 µg/mL	0.025 µg/mL	1.56 µg/mL	6.25 µg/mL	1.56 µg/mL	0.781 µg/mL	0.013 µg/mL	0.195 µg/mL	0.391 µg/mL	0.098 µg/mL	0.098 µg/mL	0.098 µg/mL	< 0.002 µg/mL	0.004 µg/mL	0.004 µg/mL	0.098 µg/mL	0.013 µg/mL	0.049 µg/mL	0.007 µg/mL	half-life [1]: 4.5 h; AUC [2]: 90800 ng·h/mL; Tmax [3]: 2 h; Cmax [4]: 9060 ng/mL; IC50 (HepG2): 37.3 µg/mL; MIC (Staphylococcus aureus [15]): < 0.002 µg/mL; MIC (Staphylococcus aureus [16]): < 0.002 µg/mL; MIC (Staphylococcus aureus [17]): < 0.002 µg/mL; MIC (Staphylococcus aureus [19]): < 0.002 µg/mL; IC50 (V79-4): 5.49 µg/mL
CO/N=C1\CN(c2nc3c(cc2F)c(=O)c(C(=O)O)cn3C2CC2)C[C@@]1(C)CN.Cl	0.391 µg/mL	0.007 µg/mL	0.025 µg/mL	3.12 µg/mL	6.25 µg/mL	0.781 µg/mL	0.391 µg/mL	0.013 µg/mL	3.12 µg/mL	6.25 µg/mL	1.56 µg/mL	1.56 µg/mL	0.781 µg/mL	0.025 µg/mL	0.049 µg/mL	0.049 µg/mL	0.195 µg/mL	0.098 µg/mL	0.098 µg/mL	0.049 µg/mL	MIC (Staphylococcus aureus [15]): 0.025 µg/mL; MIC (Staphylococcus aureus [16]): 0.025 µg/mL; MIC (Staphylococcus aureus [17]): 0.049 µg/mL; MIC (Staphylococcus aureus [19]): 0.013 µg/mL
CC1(CN)CN(c2nc3c(cc2F)c(=O)c(C(=O)O)cn3C2CC2)C/C1=N/OCc1ccccc1.Cl (stereo unspecified)	–	0.049 µg/mL	0.049 µg/mL	–	–	6.25 µg/mL	1.56 µg/mL	0.098 µg/mL	–	–	–	–	–	–	–	< 0.002 µg/mL	0.195 µg/mL	0.025 µg/mL	0.098 µg/mL	< 0.002 µg/mL	–
CO/N=C1\CN(c2nc3c(cc2F)c(=O)c(C(=O)O)cn3C2CC2)CC1(C)CN.Cl (stereo unspecified)	0.098 µg/mL	0.004 µg/mL	0.004 µg/mL	1.56 µg/mL	6.25 µg/mL	0.781 µg/mL	0.391 µg/mL	0.007 µg/mL	0.391 µg/mL	0.391 µg/mL	0.195 µg/mL	0.195 µg/mL	0.195 µg/mL	0.004 µg/mL	0.013 µg/mL	0.004 µg/mL	0.098 µg/mL	0.025 µg/mL	0.049 µg/mL	0.007 µg/mL	MIC (Staphylococcus aureus [15]): < 0.002 µg/mL; MIC (Staphylococcus aureus [16]): 0.007 µg/mL; MIC (Staphylococcus aureus [17]): 0.007 µg/mL; MIC (Staphylococcus aureus [19]): < 0.002 µg/mL
CO/N=C1\CN(c2c(F)c(N)c3c(=O)c(C(=O)O)cn(C4CC4)c3c2F)CC1(C)CN.Cl (stereo unspecified)	0.025 µg/mL	< 0.002 µg/mL	< 0.002 µg/mL	0.781 µg/mL	6.25 µg/mL	0.391 µg/mL	0.195 µg/mL	< 0.002 µg/mL	0.025 µg/mL	0.049 µg/mL	0.025 µg/mL	0.025 µg/mL	0.025 µg/mL	–	0.004 µg/mL	< 0.002 µg/mL	0.013 µg/mL	< 0.002 µg/mL	0.007 µg/mL	–	–
CO/N=C1\CN(c2c(F)cc3c(=O)c(C(=O)O)cn(C4CC4)c3c2Cl)CC1(C)CN.Cl (stereo unspecified)	–	0.004 µg/mL	0.007 µg/mL	–	–	0.781 µg/mL	0.195 µg/mL	0.025 µg/mL	–	–	–	–	–	–	–	0.007 µg/mL	0.195 µg/mL	0.025 µg/mL	0.025 µg/mL	0.007 µg/mL	–
